UHRF1 binding – UHRF1 methylated DNA binding inhibitors, primary screen, counter-screen for MBD2 inhibitor project, biochemical, TR-FRET, human UHRF1, single concentration. E3 ubiquitin-protein ligase UHRF1 (Homo sapiens), Q96T88. inhibition, % at 4.4 µM. 370,000 compounds, 0.75% hits. UHRF1 binding to methylated oligo. AID 687016, 2013; in the data active = inhibition above about 21%;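 also: UHRF1 SRA domain binding a hemimethylated CpG hairpin DNA probe; 0% = median of test compound wells and 100% = reference inhibitor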
TDP2 absorb – human TDP2 enzyme inhibitors, primary screen, biochemical, epi absorbance, recombinant enzyme | AID 720702, 2013 | T5PNP hydrolysis, p-nitrophenol absorbance 415 nm | inhibition, % at 12.8 µM | 370,000 compounds, 0.34% hits;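 active = inhibition above the mean of all tested compounds plus 3 SD, set per campaign, cut at about 25% in these data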;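 also: 0% = DMSO with enzyme and 100% = buffer with substrate but no TDP2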
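System – recombinant human TDP2 · Quantity – TDP2 enzyme at 120 nM final · Doses – single concentration, 12.8 µM nominal, with 1% DMSO · Incubation – 2 h at 37 °C · Measured by – epi absorbance of p-nitrophenol freed from T5PNP by hydrolysis · Read-out – % inhibition relative to enzyme-containing and enzyme-free wells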
NSD2 HMT inh – NSD2 histone methyltransferase inhibitors, primary screen, biochemical, AlphaScreen, single concentration, set 2. NSD2 peptide methylation, 120 min. AID 743445, 2014. inhibition, % at 12.5 µM. Histone-lysine N-methyltransferase NSD2 (Homo sapiens), O96028. 310,000 compounds, 0.54% hits; in the data active = inhibition above about 50%
LEDGF integ inh – blockers of LEDGF/p75-dependent integrase strand transfer – biochemical, TR-FRET, high throughput, primary screen. HIV-1 integrase (with human LEDGF/p75). TR-FRET IN-LEDGF/p75 DNA integration, Eu/Cy5. inhibition, % at 3.7 µM. 370,000 compounds, 0.64% hits;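 active = inhibition above the screen-wide mean plus 3 SD, cut at about 13% in these data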;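 also: signal is the Cy5 over europium emission ratio at 671 and 618 nm; 0% = plate median of compound wells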
MBD2 inh – inhibitors of MBD2 binding to methylated DNA, primary screen, biochemical, TR-FRET, DNA-binding domain, human; Methyl-CpG-binding domain protein 2 (Homo sapiens), Q9UBB5; 370,000 compounds, 0.31% hits; inhibition, % at 4.4 µM; MBD2 binding to methylated oligonucleotide; in the data active = inhibition above about 13%
Target sequence (Q9UBB5 whole entry, looked up, the tested form may be a part): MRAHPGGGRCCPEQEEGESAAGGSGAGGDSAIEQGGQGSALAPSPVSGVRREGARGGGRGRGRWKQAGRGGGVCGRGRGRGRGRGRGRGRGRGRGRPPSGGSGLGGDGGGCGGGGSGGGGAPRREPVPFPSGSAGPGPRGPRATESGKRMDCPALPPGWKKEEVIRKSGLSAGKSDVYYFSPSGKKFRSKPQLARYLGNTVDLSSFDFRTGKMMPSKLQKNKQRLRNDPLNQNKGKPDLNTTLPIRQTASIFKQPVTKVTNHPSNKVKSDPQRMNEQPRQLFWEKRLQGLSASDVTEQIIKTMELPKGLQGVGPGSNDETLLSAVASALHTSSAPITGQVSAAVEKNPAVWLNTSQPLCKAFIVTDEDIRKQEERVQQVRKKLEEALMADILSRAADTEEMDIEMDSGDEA
CASP6 VEID inh – human caspase-6 inhibitors, primary screen, biochemical, VEID-R110 fluorescence, single point, set 2 | P55212 | purified caspase-6, Z-VEID-R110 cleavage fluorescence | inhibition, % at 12.5 µM | 350,000 compounds, 0.53% hits | AID 686996, 2013;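 active = mean inhibition across replicates at least about 35%, with every replicate also reaching that limit, limit read from the data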;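 also: 0% = median of neutral control wells and 100% = no fluorescence left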
* hit, by the source's call; / = no result shown. Most compounds without a hit are left out; they make up all but 1.8% or so of the library.

SMILES | UHRF1 binding | TDP2 absorb | NSD2 HMT inh | LEDGF integ inh | MBD2 inh | CASP6 VEID inh
CCOc1ccc(Cl)cc1-c1cc(C(=O)NCc2ccccc2)[nH]n1 | -0.2 | -7.8 | 0.4 | 0.9 | -1.8 | 1.4
Cc1ccc(C(=O)NCC(=O)O)o1 | 0.3 | -4.7 | -0.2 | 52.1* | 1.2 | 0.1
C=CCN(CC=C)Cc1cc(=O)oc2ccc3ccccc3c12 | -4.0 | -0.8 | / | 3.9 | 4.1 | 2.4
Nc1nc(-c2ccccc2)[nH]c(=O)c1N=O | -1.6 | -4.6 | -5.7 | -3.2 | -9.4 | 49.5*
CCOC(=O)C1CCN(S(=O)(=O)c2ccc3c(c2)CC(=O)N3C)CC1 | -6.2 | 25.0* | -6.0 | -1.6 | -6.4 | 3.0
CC1=C(C(=O)O)N2C(=O)[C@@H](NC(=O)[C@H](N)c3ccc(O)cc3)[C@H]2SC1 | 3.2 | 4.7 | / | -2.6 | 4.5 | /
C[C@@H](O)C#Cc1ccc([C@@H]2[C@@H](CO)N3CCCCN(CC4CC4)C[C@H]23)cc1 | / | / | / | / | / | 2.9
Cc1ccc([N+](=O)[O-])cc1NC(=O)c1cccnc1 | 38.8* | -14.5 | 2.1 | -5.2 | 5.0 | 0.0
CCOc1ccc(-c2cc(CCCC(=O)NCc3ccc(C)cc3)no2)cc1 | 29.1* | 0.2 | / | 1.7 | 0.7 | -0.3
C(=C\c1ccc(C2[C@H]3CNC[C@@H]2N3Cc2ccccn2)cc1)/c1ccccc1 (some centres undefined) | / | / | / | / | / | 50.0*
O=C(COC(=O)c1cccc(Br)c1)NCc1ccco1 | 13.1 | 8.1 | -7.2 | 4.8 | 10.6 | 65.0*
COCC#Cc1ccc([C@@H]2[C@@H](CO)N3C(=O)CN(C(=O)Nc4ccccc4F)C[C@H]23)cc1 | / | / | / | / | / | 1.1
CCS(=O)(=O)N1CC2(C1)[C@@H](c1ccccc1)[C@@H](CO)N2C(=O)C1CCCC1 | / | / | / | / | / | 0.5
Cc1ccc(Nc2nc(=O)c3cc([N+](=O)[O-])ccc3s2)cc1 | 8.2 | 2.3 | / | 7.2 | -3.0 | -1.0
CC(C)NC(=O)Nc1ccc2c(c1)C(=O)N([C@H](C)CO)C[C@H](C)[C@@H](CN(C)C(=O)NC(C)C)OCCCC[C@@H](C)O2 | / | / | / | / | / | 0.5
COc1cn(-c2ccccc2)nc1C(=O)NCc1ccc(C)cc1 | -4.6 | -2.6 | 2.4 | 0.3 | -5.7 | 3.0
CCCCNC(=O)NCCN1CCOCC1 | 35.4* | 11.2 | 6.7 | -4.3 | 4.9 | 9.2
O=C(NNC(=O)c1sccc1-n1cccc1)c1cccs1 | 1.4 | 3.9 | -0.4 | 0.7 | -2.5 | 3.4
Cc1cc(N2CCCC2)ccc1NC(=O)CN1C(=O)NC2(CCCCC2)C1=O | 3.3 | -7.1 | 5.5 | -4.6 | 1.5 | 39.2*
Cc1ccc(N2C(=O)c3ccccc3C2Nc2ccc(S(=O)(=O)N3CCCCC3)cc2)nc1 (centres undefined) | 77.3* | 6.0 | / | 3.9 | -4.1 | -2.7
Cc1ccc(-c2cnc3c(c2)C(=O)N([C@@H](C)CO)C[C@H](C)[C@H](CN(C)Cc2ccccc2C(=O)O)O3)cc1 | / | / | / | / | / | -0.3
O=C/C=C/c1ccc2c(c1)OCO2 | / | / | / | / | / | -0.5
CC1CN(S(=O)(=O)c2cccc(C(=O)NCc3ccccn3)c2)CC(C)O1 (centres undefined) | 28.3* | 2.7 | -1.5 | 0.9 | 2.6 | -1.1
COc1ccc(CN2CC(C(=O)NCCCN3CCN(C)CC3)CC2=O)cc1 (centres undefined) | 5.7 | -4.2 | / | -3.9 | 17.9* | /
